Reference: ChEMBL document CHEMBL1123011, “Isoxazoles with antipicornavirus activity” (1985)
In brackets after ≈: the same amount, converted by molar mass. Activity calls are given as the source filed them. No cut-off for these calls is given here.

How the values were obtained:
Poliovirus 2 [1] = assay: Compound tested in vitro for anti-picornavirus activity against Poliovirus type-2; assay type: functional; details: Enterovirus C
In short: (§1)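 Plaque-reduction assay on day-old HeLa (Ohio) monolayers at 90% confluence, infected with polio-2 at ca. 80 pfu/well. Adsorption was at least 1 h at 37 °C in 2% CO2. Cells were then overlaid in duplicate with drug in M-199/calf serum/agarose (Me2SO stock at 10 mg/mL, twofold dilutions) and held 3 days. Plaques were fixed with formaldehyde, stained with crystal violet and counted. MIC is the concentration giving 50% plaque reduction.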

rhinovirus A2 [2] = assay: (§2) In vitro anti-picornavirus activity against Rhinovirus type-2.; assay type: functional; details: Rhinovirus A
In short: (§3)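 HeLa (Ohio) monolayers (day-old, 90%) were infected at about 80 pfu/well and adsorbed at least 1 h at 33 °C in 2% CO2. After 3 days at 33 °C they were fixed with formaldehyde and stained with crystal violet. MIC was the concentration giving 50% fewer plaques.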

[3] = Maximum testable level of compound was evaluated; assay type: functional
In short: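 In the HeLa (Ohio) plaque-overlay system, Me2SO-solubilized compound was twofold serially diluted into the agarose overlay. Uninfected cell controls were run alongside and cells were stained with crystal violet after 3 days. The maximum testable level was taken as the concentration below which no cytotoxic effects were seen.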

rhinovirus A2 [4] = assay: In vitro anti-picornavirus activity against Rhinovirus type-2; Not Active.; assay type: functional, organism-based; in short: as §3
Poliovirus 2 [5] = assay: Compound tested in vitro for anti-picornavirus activity against Poliovirus type-2; NA=Not Active; assay type: functional, organism-based; in short: as §1
rhinovirus A2 [6] = assay: as §2; assay type: functional; details: Rhinovirus A; remark: listed apart in the source
In short: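 HeLa (Ohio) monolayers (day-old, 90%) were infected at about 80 pfu/well and adsorbed at least 1 h at 33 °C in 2% CO2. After 3 days at 33 °C they were fixed with formaldehyde and stained with crystal violet.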

Poliovirus 2 [7] = assay: In vitro anti-picornavirus activity against Poliovirus type-2.; assay type: functional; details: Enterovirus C
Poliovirus 2 [8] = assay: In vitro for anti-picornavirus activity against Poliovirus type-2; Not Active.; assay type: functional, organism-based; in short: as §1
Poliovirus 2 [9] = assay: Compound tested in vitro for anti-picornavirus activity against Poliovirus type-2; NA=Not Active.; assay type: functional, organism-based; in short: as §1

| Structure (SMILES) | MIC (rhinovirus A2 [2]) [µg/mL] | MTL [3] [µg/mL] | MIC (rhinovirus A2 [6]) [µg/mL] | MIC (Poliovirus 2 [7]) [µg/mL] | further results |
| --- | --- | --- | --- | --- | --- |
| CCOC(=O)c1ccc(OCCCCCc2cc(C)no2)cc1 | 0.015 (≈ 0.0473 µM) | 12.5 |  |  | MIC (Poliovirus 2 [1]): 0.6 µg/mL (≈ 1.89 µM) |
| CCc1noc(CC)c1CCCCCCOc1ccc2c(c1)OCO2 |  | 6.2 |  |  | MIC (rhinovirus A2 [4]): inactive; MIC (Poliovirus 2 [5]): inactive |
| CCc1noc(CC)c1CCCCCCOc1ccc(SC)cc1 |  | 12.5 |  |  | MIC (rhinovirus A2 [4]): inactive; MIC (Poliovirus 2 [1]): 0.6 µg/mL (≈ 1.73 µM) |
| COc1ccc(OCCCCCCCCc2cc(C)no2)c(Cl)c1 |  | 12.5 | 0.16 (≈ 0.455 µM) | 0.65 (≈ 1.85 µM) |  |
| CCc1noc(CC)c1CCCCCCOc1ccc(OC)cc1C(=O)O |  | 12.5 |  |  | MIC (rhinovirus A2 [4]): inactive; MIC (Poliovirus 2 [5]): inactive |
| Cc1cc(CCCCCCCOc2ccc(C(=O)OC(C)(C)C)cc2)on1 |  | 2.5 | 6.2 (≈ 16.6 µM) | 1.2 (≈ 3.21 µM) |  |
| COc1ccc(OCCCCCc2cc(C)no2)c(Cl)c1 | 0.4 (≈ 1.29 µM) | 12.5 |  |  | MIC (Poliovirus 2 [1]): 0.2 µg/mL (≈ 0.646 µM) |
| Cc1cc(CCCCCCCOc2ccc(OC(C)C)cc2)on1 |  | 12.5 | 0.7 (≈ 2.11 µM) | 0.1 (≈ 0.302 µM) |  |
| COc1ccc(OCCCCCCCc2cc(C)no2)c([N+](=O)[O-])c1 |  | 3.1 | 0.3 (≈ 0.861 µM) | 0.2 (≈ 0.574 µM) |  |
| Cc1cc(CCCCCCCOc2ccc(Cl)cc2)on1 |  | 3.1 | 1.5 (≈ 4.87 µM) | 0.3 (≈ 0.975 µM) |  |
| CCc1noc(CC)c1CCCCCCOc1ccc(OC)cc1 | 3.1 (≈ 9.35 µM) | 6.2 |  |  | MIC (Poliovirus 2 [5]): inactive |
| CCOC(=O)c1ccc(OCCCCCCCc2c(CC)noc2CC)cc1 |  | 12 | 0.05 (≈ 0.129 µM) | 0.4 (≈ 1.03 µM) |  |
| CCc1noc(CC)c1CCCCCCOc1ccccc1C(F)(F)F | 3.1 (≈ 8.39 µM) | 6.2 |  |  | MIC (Poliovirus 2 [5]): inactive |
| Cc1cc(CCCCCCCOc2ccccc2)on1 |  | 6.2 | 1.2 (≈ 4.39 µM) | 1.7 (≈ 6.22 µM) |  |
| CCOC(=O)c1ccc(OCCCCCCCCc2c(CC)noc2CC)cc1 |  | 12.5 | 0.4 (≈ 0.996 µM) |  | MIC (Poliovirus 2 [8]): inactive |
| Cc1cc(CCCCCCCOc2ccc(C(=O)OC(C)C)cc2)on1 |  | 12.5 | 0.2 (≈ 0.556 µM) | 0.9 (≈ 2.5 µM) |  |
| CCOC(=O)c1ccc(OCCCCCCc2c(CC)noc2CC)cc1 | 0.1 (≈ 0.268 µM) | 6.2 |  |  | MIC (Poliovirus 2 [1]): 0.5 µg/mL (≈ 1.34 µM) |
| Cc1cc(CCCCCCCOc2ccc(C(=O)NN)cc2)on1 |  | 12.5 | 0.64 (≈ 1.93 µM) |  | MIC (Poliovirus 2 [8]): inactive |
| CCOC(=O)c1ccc(OCCCCCCCc2cc(C)no2)cc1 |  | 2.5 | 0.025 (≈ 0.0724 µM) | 0.8 (≈ 2.32 µM) |  |
| Cc1ccc(OCCCCCCCc2cc(C)no2)c(Cl)c1 |  | 6.2 | 1.2 (≈ 3.73 µM) | 0.8 (≈ 2.49 µM) |  |
| CCc1noc(CC)c1CCCCCCOc1c(Cl)cccc1Cl | 1.6 (≈ 4.32 µM) | 12 |  |  | MIC (Poliovirus 2 [1]): 5.9 µg/mL (≈ 15.9 µM) |
| Cc1cc(CCCCCCCOc2ccc(C(C)C)cc2)on1 |  | 12.5 | 1 (≈ 3.17 µM) | 0.04 (≈ 0.127 µM) |  |
| CCc1noc(CC)c1CCCCCCOc1ccc(OC)cc1Br | 0.4 (≈ 0.975 µM) | 6 |  |  | MIC (Poliovirus 2 [5]): inactive |
| CCOC(=O)c1ccc(OCCCCCCc2cc(C)no2)cc1 | 0.01 (≈ 0.0302 µM) | 12.5 |  |  | MIC (Poliovirus 2 [1]): 0.8 µg/mL (≈ 2.41 µM) |

| Structure (SMILES) | MIC (rhinovirus A2 [2]) [µg/mL] | MTL [3] [µg/mL] | MIC (rhinovirus A2 [6]) [µg/mL] | MIC (Poliovirus 2 [7]) [µg/mL] | further results |
| --- | --- | --- | --- | --- | --- |
| Cc1cc(CCCCCCCOc2ccc(C(=O)N(C)C)cc2)on1 |  | 3.1 |  | 2.5 (≈ 7.26 µM) | MIC (rhinovirus A2 [4]): inactive |
| CCc1noc(CC)c1CCCCCCOc1c(OC)cccc1OC | 3.1 (≈ 8.58 µM) | 6.2 |  |  | MIC (Poliovirus 2 [5]): inactive |
| CCOC(=O)c1ccc(OCCCCCCCCc2cc(C)no2)cc1 |  | 12.5 | 0.05 (≈ 0.139 µM) |  | MIC (Poliovirus 2 [8]): inactive |
| CCCOC(=O)c1ccc(OCCCCCCCc2cc(C)no2)cc1 |  | 25 | 0.07 (≈ 0.195 µM) |  | MIC (Poliovirus 2 [8]): inactive |
| CCc1noc(CC)c1CCCCCCOc1cccc(I)c1 | 6.3 (≈ 14.7 µM) | 12.5 |  |  | MIC (Poliovirus 2 [5]): inactive |
| Cc1cc(CCCCCCCOc2ccc(C(N)=O)cc2)on1 |  | 12.5 |  |  | MIC (rhinovirus A2 [4]): inactive; MIC (Poliovirus 2 [8]): inactive |
| CCc1noc(CC)c1CCCCCCOc1ccc(C(=O)OC)cc1Cl | 0.4 (≈ 1.02 µM) | 1.6 |  |  | MIC (Poliovirus 2 [1]): 0.61 µg/mL (≈ 1.55 µM) |
| CCc1noc(CC)c1CCCCCCOc1ccc(F)cc1Cl | 3.1 (≈ 8.76 µM) | 12.5 |  |  | MIC (Poliovirus 2 [5]): inactive |
| Cc1cc(CCCCCCCOc2ccc(OCc3ccccc3)cc2)on1 |  | 12.5 |  |  | MIC (rhinovirus A2 [4]): inactive |
| CCc1noc(CC)c1CCCCCCOc1ccc(O)cc1 |  | 25 |  |  | MIC (rhinovirus A2 [4]): inactive; MIC (Poliovirus 2 [5]): inactive |
| COC(=O)c1ccc(OCCCCCCCc2cc(C)no2)cc1 |  | 6.2 | 3 (≈ 9.05 µM) | 0.4 (≈ 1.21 µM) |  |
| CCc1noc(CC)c1CCCCCCOc1ccc(OC)cc1Cl | 0.8 (≈ 2.19 µM) | 12 |  |  | MIC (Poliovirus 2 [9]): inactive |
| CCOC(=O)c1ccc(OCCCCc2cc(C)no2)cc1 | 3.1 (≈ 10.2 µM) | 6.2 |  |  | MIC (Poliovirus 2 [5]): inactive |
| CCc1noc(CC)c1CCCCCCOc1ccc(C(=O)O)cc1 |  | 3.1 |  |  | MIC (rhinovirus A2 [4]): inactive; MIC (Poliovirus 2 [5]): inactive |
| CCc1noc(CC)c1CCCCCCOc1ccc(Br)cc1 |  | 6 |  |  | MIC (rhinovirus A2 [4]): inactive; MIC (Poliovirus 2 [5]): inactive |
| Cc1cc(CCCCCCCOc2ccc([N+](=O)[O-])cc2)on1 |  | 1.6 |  | 1.5 (≈ 4.71 µM) | MIC (rhinovirus A2 [4]): inactive |
| CCc1noc(CC)c1CCCCCCOc1ccc(OC)cc1[N+](=O)[O-] |  | 6 | 0.3 (≈ 0.797 µM) | 1.5 (≈ 3.98 µM) |  |
| CCc1noc(CC)c1CCCCCCOc1ccc(OC)cc1C(=O)OC |  | 12 |  |  | MIC (rhinovirus A2 [4]): inactive; MIC (Poliovirus 2 [1]): 2.9 µg/mL (≈ 7.45 µM) |
| CCC(=O)c1ccc(OCCCCCCCc2cc(C)no2)cc1 |  | 6.2 | 1.7 (≈ 5.16 µM) | 0.4 (≈ 1.21 µM) |  |
| CCc1noc(CC)c1CCCCCCOc1ccc(C(=O)OC)cc1Br | 0.4 (≈ 0.912 µM) | 12.5 |  |  | MIC (Poliovirus 2 [1]): 2.2 µg/mL (≈ 5.02 µM) |
| COc1ccc(OCCCCCCc2cc(C)no2)c(Cl)c1 | 0.8 (≈ 2.47 µM) | 12.5 |  |  | MIC (Poliovirus 2 [1]): 0.3 µg/mL (≈ 0.926 µM) |
| CC(=O)c1ccc(OCCCCCCCc2cc(C)no2)cc1 |  | 12.5 | 1.6 (≈ 5.07 µM) | 0.01 (≈ 0.0317 µM) |  |
| CCOC(=O)c1cccc(OCCCCCCCc2cc(C)no2)c1 |  | 12.5 | 1.6 (≈ 4.63 µM) |  | MIC (Poliovirus 2 [8]): inactive |
| CCc1noc(CC)c1CCCCCCOc1ccccc1F | 3.1 (≈ 9.71 µM) | 6.2 |  |  | MIC (Poliovirus 2 [5]): inactive |
